Measured values: ChEMBL document CHEMBL5705905, “Pharmacological targeting of kinases MST1 and MST2 augments tissue repair and regeneration” (Sci Transl Med, 2016)
The source made the active and inactive calls. No cut-off for these calls is given here.

Columns and labels:
[1] = target: Cyclin-dependent kinase 15 (Homo sapiens) (UniProt Q96Q40); experiment: Inhibition of PFTAIRE2 (unknown origin) assessed as remaining activity at 1 uM by Kinome scan method relative to control
[2] = target: Hepatocyte growth factor receptor (Homo sapiens) (UniProt P08581); experiment: Inhibition of MET (unknown origin) assessed as remaining activity at 1 uM by Kinome scan method relative to control
[3] = target: Ephrin type-A receptor 8 (Homo sapiens) (UniProt P29322); experiment: Inhibition of EPHA8 (unknown origin) assessed as remaining activity at 1 uM by Kinome scan method relative to control
Ephrin type-A receptor 8 (Homo sapiens), sequence (P29322 whole entry): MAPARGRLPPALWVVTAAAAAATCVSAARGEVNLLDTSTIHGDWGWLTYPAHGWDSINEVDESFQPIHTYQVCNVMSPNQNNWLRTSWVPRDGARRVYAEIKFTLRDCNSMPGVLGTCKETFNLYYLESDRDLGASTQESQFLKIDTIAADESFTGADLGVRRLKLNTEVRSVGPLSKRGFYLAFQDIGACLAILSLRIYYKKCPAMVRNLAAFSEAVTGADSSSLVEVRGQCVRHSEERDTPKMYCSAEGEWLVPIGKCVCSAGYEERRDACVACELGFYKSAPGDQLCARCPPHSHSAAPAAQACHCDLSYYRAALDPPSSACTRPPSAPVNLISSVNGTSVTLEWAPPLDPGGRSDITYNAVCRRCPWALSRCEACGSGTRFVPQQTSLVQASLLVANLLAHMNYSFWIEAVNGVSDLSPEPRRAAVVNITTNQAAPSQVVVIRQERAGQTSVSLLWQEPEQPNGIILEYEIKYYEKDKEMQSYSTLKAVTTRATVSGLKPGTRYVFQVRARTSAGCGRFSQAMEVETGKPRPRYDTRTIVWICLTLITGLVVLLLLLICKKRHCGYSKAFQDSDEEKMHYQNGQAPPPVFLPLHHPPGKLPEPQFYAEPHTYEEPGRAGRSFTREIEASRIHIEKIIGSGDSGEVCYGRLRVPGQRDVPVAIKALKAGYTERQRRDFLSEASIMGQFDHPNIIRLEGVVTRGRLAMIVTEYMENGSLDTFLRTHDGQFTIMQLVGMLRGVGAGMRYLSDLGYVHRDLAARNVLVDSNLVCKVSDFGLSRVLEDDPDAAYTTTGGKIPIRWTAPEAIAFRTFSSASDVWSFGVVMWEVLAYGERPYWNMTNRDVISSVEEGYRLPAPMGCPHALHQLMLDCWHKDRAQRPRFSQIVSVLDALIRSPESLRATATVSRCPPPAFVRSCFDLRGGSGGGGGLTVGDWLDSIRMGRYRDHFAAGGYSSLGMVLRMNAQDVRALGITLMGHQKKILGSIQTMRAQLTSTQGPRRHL

[4] = target: Mitogen-activated protein kinase kinase kinase 3 (Homo sapiens, UniProt Q99759); experiment: Inhibition of MAP3K3 (unknown origin) in presence of ATP by enzymatic assay
[5] = target: Insulin-like growth factor 1 receptor (Homo sapiens) (UniProt P08069); experiment: Inhibition of IGF1R (unknown origin) assessed as remaining activity at 1 uM by Kinome scan method relative to control
[6] = target: Mitogen-activated protein kinase kinase kinase 14 (Homo sapiens) (UniProt Q99558); experiment: Inhibition of NIK (unknown origin) assessed as remaining activity at 1 uM by Kinome scan method relative to control
[7] = target: Cyclin-dependent kinase-like 2 (Homo sapiens) (UniProt Q92772); experiment: Inhibition of CDKL2 (unknown origin) assessed as remaining activity at 1 uM by Kinome scan method relative to control
Procedure, shortened: (§1)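 Active-site-dependent competition-binding profiling (KINOMEscan) at 1 μM against a 468-kinase panel; compound supplied from a 10 mM DMSO stock. Read-out is ctrl% = (test signal − positive control signal)/(negative control signal − positive control signal) × 100. DMSO is the negative control (100%) and a control compound the positive control (0%). Lower ctrl% means tighter binding.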

[8] = test system: Receptor-type tyrosine-protein kinase FLT3 (Homo sapiens), P36888 [UNDEFINED MUTATION]; experiment: Inhibition of FLT3 […]/D835V mutant (unknown origin) assessed as remaining activity at 1 uM by Kinome scan method relative to control
[9] = target: Serine/threonine-protein kinase TAO1 (Homo sapiens, UniProt Q7L7X3); experiment: Inhibition of TAOK1 (unknown origin) in presence of ATP by enzymatic assay
[10] = target: Myosin light chain kinase, smooth muscle (Homo sapiens) (UniProt Q15746); experiment: Inhibition of MYLK (unknown origin) assessed as remaining activity at 1 uM by Kinome scan method relative to control
[11] = target: Serine/threonine-protein kinase 38 (Homo sapiens) (UniProt Q15208); experiment: Inhibition of NDR1 (unknown origin) assessed as remaining activity at 1 uM by Kinome scan method relative to control
[12] = target: Mitogen-activated protein kinase kinase kinase 2 (Homo sapiens) (UniProt Q9Y2U5); experiment: Inhibition of MAP3K2 (unknown origin) assessed as remaining activity at 1 uM by Kinome scan method relative to control
Mitogen-activated protein kinase kinase kinase 2 (Homo sapiens), sequence (Q9Y2U5 whole entry): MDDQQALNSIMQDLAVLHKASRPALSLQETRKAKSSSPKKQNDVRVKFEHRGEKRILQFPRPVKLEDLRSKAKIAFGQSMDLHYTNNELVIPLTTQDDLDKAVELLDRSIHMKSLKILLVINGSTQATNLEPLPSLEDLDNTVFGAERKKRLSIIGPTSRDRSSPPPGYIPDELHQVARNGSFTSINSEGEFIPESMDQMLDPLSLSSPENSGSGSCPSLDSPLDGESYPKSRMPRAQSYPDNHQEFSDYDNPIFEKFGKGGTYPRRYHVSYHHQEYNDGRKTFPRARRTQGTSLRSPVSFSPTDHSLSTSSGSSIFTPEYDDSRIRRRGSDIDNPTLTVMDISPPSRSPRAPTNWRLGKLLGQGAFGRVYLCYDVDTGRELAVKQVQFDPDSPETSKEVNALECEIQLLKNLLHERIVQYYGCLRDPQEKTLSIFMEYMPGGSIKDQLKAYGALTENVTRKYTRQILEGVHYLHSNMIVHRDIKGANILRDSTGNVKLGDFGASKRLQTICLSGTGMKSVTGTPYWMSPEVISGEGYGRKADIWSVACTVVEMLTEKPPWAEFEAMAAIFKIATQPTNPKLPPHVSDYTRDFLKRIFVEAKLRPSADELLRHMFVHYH

[13] = test system: HepG2; experiment: Induction of apoptosis in human HepG2 cells assessed as late apoptosis cells at 3 uM by annexinV staining (Rvb =0.84 %); type: functional
[14] = test system: Mus musculus; experiment: Protection against APAP induced liver injury in mouse assessed as decrease in ALT level at 1 mg/kg, ip administered at 1.5 hrs; type: functional, organism-based; conditions: Serum
[15] = target: Cyclin-dependent kinase 7 (Homo sapiens) (UniProt P50613); experiment: Inhibition of CDK7 (unknown origin) assessed as remaining activity at 1 uM by Kinome scan method relative to control; procedure, shortened: as §1
[16] = target: Phosphatidylinositol 4,5-bisphosphate 3-kinase catalytic subunit delta isoform (Homo sapiens) (UniProt O00329); experiment: Inhibition of PIK3CD (unknown origin) assessed as remaining activity at 1 uM by Kinome scan method relative to control
[17] = target: Tyrosine-protein kinase HCK (Homo sapiens) (UniProt P08631); experiment: Inhibition of HCK (unknown origin) assessed as remaining activity at 1 uM by Kinome scan method relative to control
Tyrosine-protein kinase HCK (Homo sapiens), sequence (P08631 2-526 limits assumed): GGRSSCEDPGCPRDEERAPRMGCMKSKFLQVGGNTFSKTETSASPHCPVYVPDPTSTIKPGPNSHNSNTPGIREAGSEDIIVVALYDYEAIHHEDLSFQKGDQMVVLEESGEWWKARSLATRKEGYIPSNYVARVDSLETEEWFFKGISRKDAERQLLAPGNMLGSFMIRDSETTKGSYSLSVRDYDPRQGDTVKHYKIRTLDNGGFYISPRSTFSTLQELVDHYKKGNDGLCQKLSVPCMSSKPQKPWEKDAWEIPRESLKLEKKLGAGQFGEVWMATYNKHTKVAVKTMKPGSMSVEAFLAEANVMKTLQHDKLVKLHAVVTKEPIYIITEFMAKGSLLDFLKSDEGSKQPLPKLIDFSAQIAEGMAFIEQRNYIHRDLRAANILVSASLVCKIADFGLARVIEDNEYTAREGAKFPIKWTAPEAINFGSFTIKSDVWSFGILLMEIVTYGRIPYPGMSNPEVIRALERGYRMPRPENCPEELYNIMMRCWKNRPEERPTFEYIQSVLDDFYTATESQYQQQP

[18] = target: Tyrosine-protein kinase receptor TYRO3 (Homo sapiens) (UniProt Q06418); experiment: Inhibition of TYRO3 (unknown origin) assessed as remaining activity at 1 uM by Kinome scan method relative to control
[19] = test system: Epidermal growth factor receptor (Homo sapiens), P00533 [UNDEFINED MUTATION]; experiment: Inhibition of EGFR L747-E749del/A750P mutant (unknown origin) assessed as remaining activity at 1 uM by Kinome scan method relative to control
[20] = target: RAC-gamma serine/threonine-protein kinase (Homo sapiens) (UniProt Q9Y243); experiment: Inhibition of AKT3 (unknown origin) assessed as remaining activity at 1 uM by Kinome scan method relative to control
Procedure, shortened: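 Active-site-dependent competition-binding (KINOMEscan) panel of 468 kinases, test compound at 1 μM (from a 10 mM DMSO stock). Read-out is ctrl% = (test signal − positive control signal)/(negative control signal − positive control signal) × 100. DMSO is the negative control (100%) and a control compound is the positive control (0%). Lower ctrl% means tighter binding.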

[21] = target: Serine/threonine-protein kinase TBK1 (Homo sapiens) (UniProt Q9UHD2); experiment: Inhibition of TBK1 (unknown origin) assessed as remaining activity at 1 uM by Kinome scan method relative to control
Serine/threonine-protein kinase TBK1 (Homo sapiens), sequence (Q9UHD2 whole entry): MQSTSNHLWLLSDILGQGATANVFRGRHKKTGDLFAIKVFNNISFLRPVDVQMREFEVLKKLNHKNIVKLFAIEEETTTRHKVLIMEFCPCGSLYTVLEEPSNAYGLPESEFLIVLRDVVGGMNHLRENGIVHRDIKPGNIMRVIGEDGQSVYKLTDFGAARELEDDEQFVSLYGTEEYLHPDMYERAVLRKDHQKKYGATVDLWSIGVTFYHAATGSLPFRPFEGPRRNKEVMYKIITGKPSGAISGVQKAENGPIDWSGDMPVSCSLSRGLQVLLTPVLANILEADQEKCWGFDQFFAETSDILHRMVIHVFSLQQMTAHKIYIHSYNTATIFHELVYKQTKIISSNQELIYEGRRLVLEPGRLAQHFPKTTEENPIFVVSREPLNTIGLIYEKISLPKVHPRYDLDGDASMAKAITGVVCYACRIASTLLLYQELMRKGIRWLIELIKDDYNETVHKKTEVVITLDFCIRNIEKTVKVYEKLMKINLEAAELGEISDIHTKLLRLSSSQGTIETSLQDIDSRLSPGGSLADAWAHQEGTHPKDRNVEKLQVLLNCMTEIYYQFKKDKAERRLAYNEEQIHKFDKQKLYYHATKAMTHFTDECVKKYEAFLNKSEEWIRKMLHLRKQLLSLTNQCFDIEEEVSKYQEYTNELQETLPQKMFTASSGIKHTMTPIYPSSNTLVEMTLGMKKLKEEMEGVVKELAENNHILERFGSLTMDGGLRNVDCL

[22] = test system: Mus musculus; experiment: In vivo inhibition of MST1/2 in wild-type Mst1fl/fl Mst2fl/fl mouse assessed as high number in nuclear YAP-positive cells at 1 mg/kg, ip administrated daily for 7 days by immunohistochemical staining; type: functional, organism-based; conditions: Liver, time 7.0 day
[23] = target: Serine/threonine-protein kinase TAO2 (Homo sapiens, UniProt Q9UL54); experiment: Inhibition of TAOK2 (unknown origin) in presence of ATP by enzymatic assay
Serine/threonine-protein kinase TAO2, sequence (Q9UL54 whole entry): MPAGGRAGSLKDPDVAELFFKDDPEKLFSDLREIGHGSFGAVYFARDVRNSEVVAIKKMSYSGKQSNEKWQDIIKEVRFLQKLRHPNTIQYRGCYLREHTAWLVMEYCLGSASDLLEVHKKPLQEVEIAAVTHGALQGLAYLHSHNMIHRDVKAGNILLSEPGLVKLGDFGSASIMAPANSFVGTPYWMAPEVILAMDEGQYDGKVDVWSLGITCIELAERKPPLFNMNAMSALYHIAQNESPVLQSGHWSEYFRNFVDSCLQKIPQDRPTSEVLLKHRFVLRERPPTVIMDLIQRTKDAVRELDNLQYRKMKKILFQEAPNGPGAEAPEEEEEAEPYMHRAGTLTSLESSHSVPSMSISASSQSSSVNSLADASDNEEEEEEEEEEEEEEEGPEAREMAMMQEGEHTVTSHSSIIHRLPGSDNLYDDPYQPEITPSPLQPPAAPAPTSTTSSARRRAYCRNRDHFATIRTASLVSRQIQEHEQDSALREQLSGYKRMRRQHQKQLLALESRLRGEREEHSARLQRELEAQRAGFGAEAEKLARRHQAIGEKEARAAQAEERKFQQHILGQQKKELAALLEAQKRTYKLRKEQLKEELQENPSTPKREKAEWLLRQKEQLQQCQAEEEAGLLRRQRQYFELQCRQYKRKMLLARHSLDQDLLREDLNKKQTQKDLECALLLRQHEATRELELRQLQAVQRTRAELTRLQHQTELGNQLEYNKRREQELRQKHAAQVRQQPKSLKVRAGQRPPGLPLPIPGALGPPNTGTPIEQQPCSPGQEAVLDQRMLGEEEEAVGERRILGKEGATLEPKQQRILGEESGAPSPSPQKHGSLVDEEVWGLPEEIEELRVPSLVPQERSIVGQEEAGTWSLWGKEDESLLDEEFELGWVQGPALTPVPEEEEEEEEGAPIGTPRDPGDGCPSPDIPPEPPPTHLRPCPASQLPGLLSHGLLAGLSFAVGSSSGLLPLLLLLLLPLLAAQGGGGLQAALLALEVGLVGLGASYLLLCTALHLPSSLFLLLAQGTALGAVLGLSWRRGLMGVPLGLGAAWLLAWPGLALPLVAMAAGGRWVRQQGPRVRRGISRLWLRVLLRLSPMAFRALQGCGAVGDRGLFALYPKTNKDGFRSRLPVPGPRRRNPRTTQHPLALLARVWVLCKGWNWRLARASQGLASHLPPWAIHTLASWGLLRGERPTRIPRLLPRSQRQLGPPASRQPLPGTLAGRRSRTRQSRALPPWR

[24] = target: Vascular endothelial growth factor receptor 3 (Homo sapiens) (UniProt P35916); experiment: Inhibition of FLT4 (unknown origin) assessed as remaining activity at 1 uM by Kinome scan method relative to control
[25] = target: Proto-oncogene tyrosine-protein kinase ROS (Homo sapiens) (UniProt P08922); experiment: Inhibition of ROS1 (unknown origin) assessed as remaining activity at 1 uM by Kinome scan method relative to control
[26] = target: Serine/threonine-protein kinase Nek10 (Homo sapiens) (UniProt Q6ZWH5); experiment: Inhibition of NEK10 (unknown origin) assessed as remaining activity at 1 uM by Kinome scan method relative to control
[27] = target: Serine/threonine-protein kinase VRK2 (Homo sapiens) (UniProt Q86Y07); experiment: Inhibition of VRK2 (unknown origin) assessed as remaining activity at 1 uM by Kinome scan method relative to control
Serine/threonine-protein kinase VRK2 (Homo sapiens), sequence (Q86Y07 whole entry): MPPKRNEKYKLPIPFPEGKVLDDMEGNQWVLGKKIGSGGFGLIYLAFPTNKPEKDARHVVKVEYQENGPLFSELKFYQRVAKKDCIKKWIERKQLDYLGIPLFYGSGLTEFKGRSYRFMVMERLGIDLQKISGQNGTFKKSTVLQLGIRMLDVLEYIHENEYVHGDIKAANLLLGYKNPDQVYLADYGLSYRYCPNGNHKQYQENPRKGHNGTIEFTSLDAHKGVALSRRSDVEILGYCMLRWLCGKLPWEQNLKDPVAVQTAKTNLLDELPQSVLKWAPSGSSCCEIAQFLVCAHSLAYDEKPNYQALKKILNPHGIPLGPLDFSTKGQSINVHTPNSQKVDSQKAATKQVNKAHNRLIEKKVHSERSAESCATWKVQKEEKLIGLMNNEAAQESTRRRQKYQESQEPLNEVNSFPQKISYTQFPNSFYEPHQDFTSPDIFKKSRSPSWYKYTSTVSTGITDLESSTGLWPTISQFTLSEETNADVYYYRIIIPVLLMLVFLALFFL

[28] = target: Phosphatidylinositol 5-phosphate 4-kinase type-2 gamma (Homo sapiens, UniProt Q8TBX8); experiment: Binding affinity to PIP5K2C (unknown origin) assessed as dissociation constant
Phosphatidylinositol 5-phosphate 4-kinase type-2 gamma, sequence (Q8TBX8 whole entry): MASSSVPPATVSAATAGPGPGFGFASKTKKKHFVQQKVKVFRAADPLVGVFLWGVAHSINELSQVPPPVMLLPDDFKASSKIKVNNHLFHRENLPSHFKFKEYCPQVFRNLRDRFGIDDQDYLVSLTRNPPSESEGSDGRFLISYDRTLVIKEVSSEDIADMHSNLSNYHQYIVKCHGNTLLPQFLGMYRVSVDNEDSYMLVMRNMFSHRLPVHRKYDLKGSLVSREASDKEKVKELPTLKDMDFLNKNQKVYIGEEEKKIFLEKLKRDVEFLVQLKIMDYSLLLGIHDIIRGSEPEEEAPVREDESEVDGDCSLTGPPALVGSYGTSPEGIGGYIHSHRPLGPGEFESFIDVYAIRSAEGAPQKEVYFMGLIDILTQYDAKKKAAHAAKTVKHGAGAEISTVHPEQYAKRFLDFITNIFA

[29] = target: Serine/threonine-protein kinase tousled-like 2 (Homo sapiens) (UniProt Q86UE8); experiment: Inhibition of TLK2 (unknown origin) assessed as remaining activity at 1 uM by Kinome scan method relative to control

In the case of `CN1C(=O)c2sccc2N(C)c2nc(Nc3ccc(S(N)(=O)=O)cc3)ncc21`, the Activity [1] is reported as 99%, the Activity [2] is reported as 100% and the Activity [3] is reported as 100%. For the same compound, the IC50 [4] was 38.4 nM, the Activity [5] was 94% and the Activity [6] was 58%. For the same compound, the Activity [7] was 97%, the Activity [8] was 27% and the IC50 [9] was 165 nM. For the same compound, the Activity [10] was 100%, the Activity [11] was 62% and the Activity [12] was 2.6%. For the same compound, the Activity [13] was 0.96%, the Activity [14] was “Active” and the Activity [15] was 60%. For the same compound, the Activity [16] was 47%, the Activity [17] was 100% and the Activity [18] was 100%. It also gave an Activity [19] of 100%, an Activity [20] of 98% and an Activity [21] of 90%. The inhibition [22] was “Active”, the IC50 [23] was 134 nM and the Activity [24] was 67%. For the same compound, the Activity [25] was 100%, the Activity [26] was 70% and the Activity [27] was 85%. For the same compound, the Kd [28] was 34 nM and the Activity [29] was 100%.
